Experimental data: PubChem BioAssay
Several values for one entry are separate records, joined by “and”; a condition that tells them apart may be missing. Equal values may be shown once. A number with no mark means an inactive call.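 How the source made its calls, unless noted: active means viability at or below 30% in both replicate assays; inconclusive means viability at or below 30% in just one of the two assays; inactive means the rest.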

Assay: SK-BR-3 cell growth inhibitors, pilot screen, 24 h, human (AID 572;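 active means viability at or below 10% of carrier control in both of two separate runs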;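 further: compound exposure lasted between 18 and 24 h rather than exactly 24 h; 100% = carrier-treated control wells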)
Details: SK-BR-3 viability, CellTiter-Glo luminescence, at 10 µM, hits give low values
`COc1cccc(C(c2nnnn2CCc2ccccc2)N2CCN(c3ccccc3)CC2)c1OC` (stereo not given) gave a viability of 91%.
With `CCN(CCO)C1CC(=O)N(c2ccccc2C)C1=O` (stereo not given) the viability was 95%.
In the case of `CCOC(=O)C1=C(C)Nc2nnnn2C1c1c[nH]c2ccccc12` (stereo not given), the viability was 110%.
For `Cc1cc(C)c(OCC(=O)Nc2ccc3c(c2)OCO3)cc1C`, the viability was 106%.
For `COc1ccccc1-c1nc(C#N)c(N2CCN(c3ccccc3)CC2)o1`, the viability was 104%.
`O=C1CCC(=O)N1OCCCOc1ccc(Br)cc1Cl` gave a viability of 106%.
`CCOc1cc(C(=O)NCC2CCCO2)cc(OCC)c1OCC` (stereo not given) showed a viability of 100%.
For `COc1ccc2c(c1OC)C(=O)OC2C1c2c(cc3c(c2OC)OCO3)CCN1C` (stereo not given), the viability was 89% and 83%.
Molecule `Cc1ccc(-c2nnn(CC(=O)N(CC3CCCO3)C(C(=O)NC(C)(C)C)c3ccc(F)cc3)n2)o1` (stereo not given) has a viability of 106%.
For `O=c1ccc(S(=O)(=O)N2CCC(Cc3ccccc3)CC2)c[nH]1`, the viability was 86%.
For `Cc1[nH]c(=O)[nH]c(=O)c1S(=O)(=O)N1c2ccc(F)cc2CCC1C` (stereo not given), the viability was 97.5%.
For `NC(=O)c1ccccc1NC(=O)CN1CCOCC1`, the viability was 106%.
In the case of `O=C(Nn1c(C2CC2)nc2ccccc2c1=O)c1ccco1`, the viability was 109%.
Molecule `CCOc1ccc(-c2nnn(CCC(=O)O)n2)cc1OC` has a viability of 95.5%.
`O=C(CCN1C(=O)COc2ccccc21)NCCN1CCN(c2cccc(Cl)c2)CC1` showed a viability of 94.5%.
`Cc1ccc(-n2nc(-c3cccs3)cc2C(=O)NCC2CCCO2)c(C)c1` (stereo not given) showed a viability of 122%.
`Cc1cc(C)cc(OCCCC(=O)O)c1` gave a viability of 114%.
In the case of `CCN(C(=O)Cc1c(C(=O)O)[nH]c2ccccc12)c1cc(OC)ccc1OC`, the viability was 112%.
In the case of `C=CCSC1=C(C#N)C(c2ccccc2OCC)CC(=O)N1` (stereo not given), the viability was 94%.
Work on `COc1ccc(Br)cc1S(=O)(=O)N1CC(C)OC(C)C1` (stereo not given) yielded a viability of 90.5%.
`O=C(NCc1ccco1)c1cccn2c(=O)c3sccc3nc12` gave a viability of 104%.
Work on `Cc1cc(NC(=O)C23CCC(C)(c4nc5cc(Cl)c(Cl)cc5nc42)C3(C)C)no1` (stereo not given) yielded a viability of 124%.
`CC(NC(=O)Nc1ccccc1)C(c1cccs1)N1CCOCC1` (stereo not given) gave a viability of 108%.
Molecule `CCS(=O)(=O)Nc1ccc(C(=O)CC2(O)C(=O)Nc3ccccc32)cc1` (stereo not given) has a viability of 105%.
In the case of `CCN(CC)C(=O)Cn1c(=O)n(Cc2ccccc2Cl)c2c1c(=O)n(C)c(=O)n2C`, the viability was 98%.
Work on `CC(C)COc1nc2ccccc2nc1C(C#N)C(=O)NC1CCCCC1` (stereo not given) yielded a viability of 99%.
`CCOC(=O)c1sc(NC(=O)CNC(=O)Cn2cnc3sc(C)c(C)c3c2=O)nc1C` gave a viability of 94%.
`CCc1cc(=O)oc2c(CN3CCN(C)CC3)c(O)c(Cl)cc12` gave a viability of 107%.
`CC(=O)N1C(=O)C2(Nc3ccccc3N2)c2ccccc21` showed a viability of 110%.
For `COc1ccc(C)cc1S(=O)(=O)N(CC(=O)O)c1ccccc1`, the viability was 118%.
`COc1ccc(N2C(N)=C(C#N)C(c3cccnc3)C3=C2CC(C)(C)CC3=O)cc1` (stereo not given) showed a viability of 106%.
Molecule `COc1ccc(NC(=O)CN2CCN(S(=O)(=O)c3ccc(Cl)cc3)CC2)cc1` has a viability of 92%.
Work on `O=C(O)c1cccc(S(=O)(=O)N2CCOCC2)c1` yielded a viability of 118%.
`CCn1c(C)cc(=S)c2ccccc21` gave a viability of 114%.
For `Cn1c(SCC(=O)O)nnc1C1CCCCC1`, the viability was 102%.
Work on `COc1ccc(OC)c(NC(=O)CCN2CCN(c3ccccc3F)CC2)c1` yielded a viability of 94.5%.
`O=C(CSc1ncnc2c1oc1ccccc12)Nc1ccccc1C(F)(F)F` showed a viability of 118%.
For `Cc1ccc(S(=O)(=O)NCCC(=O)OCn2nnc3ccccc3c2=O)cc1`, the viability was 95.5%.
Work on `CCOc1ccc2nc(SCC#N)c(C#N)cc2c1` yielded a viability of 93%.
`O=C(Nc1cccnc1)c1ccc2c(c1)OCO2` gave a viability of 119%.

Assay: HUVEC growth inhibition – cell-based, human, primary screen (AID 575);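 further: 100% = median of untreated cell wells with 0.1% DMSO on each plate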
Details: HUVEC proliferation, CellTiter-Glo luminescence, 72 h; at 10 µM; hits give low values
In short: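 Test system: HUVEC primary cells. Quantity: 1250 endothelial cells in each well. Dosing: single-point 10 µM, DMSO 0.1% final. Incubation: 72 h treatment at 37 °C. Measured by: CTG luminescence. Control set: DMSO cell controls and MePR drug controls. Plate: collagen-coated 384-well format.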
With `COc1cccc(C(c2nnnn2CCc2ccccc2)N2CCN(c3ccccc3)CC2)c1OC` (stereo not given) the viability was 109%.
In the case of `CCN(CCO)C1CC(=O)N(c2ccccc2C)C1=O` (stereo not given), the viability was 105%.
In the case of `CCOC(=O)C1=C(C)Nc2nnnn2C1c1c[nH]c2ccccc12` (stereo not given), the viability was 77.3%.
For `Cc1cc(C)c(OCC(=O)Nc2ccc3c(c2)OCO3)cc1C`, the viability was 92%.
Molecule `COc1ccccc1-c1nc(C#N)c(N2CCN(c3ccccc3)CC2)o1` has a viability of 70.4%.
Molecule `O=C1CCC(=O)N1OCCCOc1ccc(Br)cc1Cl` has a viability of 90%.
Molecule `CCOc1cc(C(=O)NCC2CCCO2)cc(OCC)c1OCC` (stereo not given) has a viability of 119%.
For `COc1ccc2c(c1OC)C(=O)OC2C1c2c(cc3c(c2OC)OCO3)CCN1C` (stereo not given), the viability was 70.2% and 90.3%.
`Cc1ccc(-c2nnn(CC(=O)N(CC3CCCO3)C(C(=O)NC(C)(C)C)c3ccc(F)cc3)n2)o1` (stereo not given) showed a viability of 100%.
`O=c1ccc(S(=O)(=O)N2CCC(Cc3ccccc3)CC2)c[nH]1` gave a viability of 111%.
Molecule `Cc1[nH]c(=O)[nH]c(=O)c1S(=O)(=O)N1c2ccc(F)cc2CCC1C` (stereo not given) has a viability of 100%.
In the case of `NC(=O)c1ccccc1NC(=O)CN1CCOCC1`, the viability was 104%.
Molecule `O=C(Nn1c(C2CC2)nc2ccccc2c1=O)c1ccco1` has a viability of 93.9%.
With `CCOc1ccc(-c2nnn(CCC(=O)O)n2)cc1OC` the viability was 104%.
For `O=C(CCN1C(=O)COc2ccccc21)NCCN1CCN(c2cccc(Cl)c2)CC1`, the viability was 90.9%.
`Cc1ccc(-n2nc(-c3cccs3)cc2C(=O)NCC2CCCO2)c(C)c1` (stereo not given) showed a viability of 71.3%.
Molecule `Cc1cc(C)cc(OCCCC(=O)O)c1` has a viability of 67.9%.
Work on `CCN(C(=O)Cc1c(C(=O)O)[nH]c2ccccc12)c1cc(OC)ccc1OC` yielded a viability of 94.1%.
Molecule `C=CCSC1=C(C#N)C(c2ccccc2OCC)CC(=O)N1` (stereo not given) has a viability of 88.3%.
Work on `COc1ccc(Br)cc1S(=O)(=O)N1CC(C)OC(C)C1` (stereo not given) yielded a viability of 95.6%.
`O=C(NCc1ccco1)c1cccn2c(=O)c3sccc3nc12` showed a viability of 82.5%.
Molecule `Cc1cc(NC(=O)C23CCC(C)(c4nc5cc(Cl)c(Cl)cc5nc42)C3(C)C)no1` (stereo not given) has a viability of 88.5%.
In the case of `CC(NC(=O)Nc1ccccc1)C(c1cccs1)N1CCOCC1` (stereo not given), the viability was 99.5%.
In the case of `CCS(=O)(=O)Nc1ccc(C(=O)CC2(O)C(=O)Nc3ccccc32)cc1` (stereo not given), the viability was 90.3%.
In the case of `CCN(CC)C(=O)Cn1c(=O)n(Cc2ccccc2Cl)c2c1c(=O)n(C)c(=O)n2C`, the viability was 98.6%.
For `CC(C)COc1nc2ccccc2nc1C(C#N)C(=O)NC1CCCCC1` (stereo not given), the viability was 80%.
Work on `CCOC(=O)c1sc(NC(=O)CNC(=O)Cn2cnc3sc(C)c(C)c3c2=O)nc1C` yielded a viability of 93.4%.
Work on `CCc1cc(=O)oc2c(CN3CCN(C)CC3)c(O)c(Cl)cc12` yielded a viability of 92.6%.
`CC(=O)N1C(=O)C2(Nc3ccccc3N2)c2ccccc21` showed a viability of 104%.
For `COc1ccc(C)cc1S(=O)(=O)N(CC(=O)O)c1ccccc1`, the viability was 106%.
For `COc1ccc(N2C(N)=C(C#N)C(c3cccnc3)C3=C2CC(C)(C)CC3=O)cc1` (stereo not given), the viability was 79.5%.
`COc1ccc(NC(=O)CN2CCN(S(=O)(=O)c3ccc(Cl)cc3)CC2)cc1` showed a viability of 88%.
For `O=C(O)c1cccc(S(=O)(=O)N2CCOCC2)c1`, the viability was 95%.
For `CCn1c(C)cc(=S)c2ccccc21`, the viability was 98.6%.
Work on `Cn1c(SCC(=O)O)nnc1C1CCCCC1` yielded a viability of 99.7%.
With `COc1ccc(OC)c(NC(=O)CCN2CCN(c3ccccc3F)CC2)c1` the viability was 90.8%.
`O=C(CSc1ncnc2c1oc1ccccc12)Nc1ccccc1C(F)(F)F` gave a viability of 86.8%.
In the case of `Cc1ccc(S(=O)(=O)NCCC(=O)OCn2nnc3ccccc3c2=O)cc1`, the viability was 83.8%.
Work on `CCOc1ccc2nc(SCC#N)c(C#N)cc2c1` yielded a viability of 104%.
`O=C(Nc1cccnc1)c1ccc2c(c1)OCO2` showed a viability of 99.6%.
